Experimental data of several laboratories.
Compare with care: the assays were run in different laboratories.
Target: Focal adhesion kinase 1 (PTK2, Homo sapiens, UniProt Q05397)

Structure (SMILES) | assay | setting | quantity | value
COc1ncccc1-c1cnn2ccc(N3CCN(C(=O)OC(C)C)CC3)nc12 | binding, competition with immobilised ligand | 1 µM | remaining binding | 97%
Cn1cc(-c2cc(F)cc(N3CCn4c(cc5c4CCCC5)C3=O)c2CO)cc(Nc2ccc(N3CCN(C4COC4)CC3)cn2)c1=O | enzyme activity, inhibitor | 0.1 µM | inhibition | 18%
O=c1[nH]c2ccccc2n1C1CCN(Cc2ccc(-c3[nH]c4cc5ncnc5cc4nc3-c3ccccc3)cc2)CC1 | cell-free assay | 0.5 µM | remaining signal | 108%
N#CC1(c2ccccn2)CCN(Cc2cc(C(=O)O)c(=O)n3ccccc23)CC1 | cell-free assay, competition with immobilised ligand | 1 µM | remaining binding | 100%
CC(C)(C)c1cc(C=C(C#N)C#N)cc(Br)c1O | enzyme activity, inhibitor | 0.5 µM | remaining activity | 107%
Cn1cc(-c2cccc(N3CCc4c(sc5c4CC(C)(C)C5)C3=O)c2CO)cc(Nc2ccncn2)c1=O | enzyme activity, inhibitor | 1 µM | inhibition | 3%
C#Cc1n[nH]c2c(-c3cn(C(C)c4ccccn4)c(=O)[nH]c3=O)cc(F)cc12 (stereo not shown) | enzyme activity, inhibitor | 1 µM | inhibition | 5.6%
Nc1ncc(-c2nc(N3CCOCC3)nc(N3CCOCC3)n2)c(C(F)F)n1 | binding, competition with immobilised ligand | 10 µM | remaining binding | 100%
Cn1cncc1[C@](O)(COc1ccc(C#N)cc1-c1ccc(OC(F)(F)F)cc1)c1ccc(C#N)cc1 | cell-free assay, competition with immobilised ligand | 1 µM | remaining binding | 77%
Cc1nn(C)cc1-c1nc2c(N3CCN(Cc4ccc(Cl)cc4)CC3)c(Cl)cnc2[nH]1 | binding, competition with immobilised ligand | 1 µM | remaining binding | 95%
